Laboratory results from paper PMC11865470 (Communications Biology, 2025).
“Also recorded” adds a separate entry of the source.

What was measured:
Assay type in all cases: cell-based
Kir1.1 = target: T1, Kir1.1 (Homo sapiens, UniProt P48048); assay: whole-cell patch-clamp, off-target channel, 10 μM compound; details: vs 0.1% DMSO
T1 sequence (P48048 1-391): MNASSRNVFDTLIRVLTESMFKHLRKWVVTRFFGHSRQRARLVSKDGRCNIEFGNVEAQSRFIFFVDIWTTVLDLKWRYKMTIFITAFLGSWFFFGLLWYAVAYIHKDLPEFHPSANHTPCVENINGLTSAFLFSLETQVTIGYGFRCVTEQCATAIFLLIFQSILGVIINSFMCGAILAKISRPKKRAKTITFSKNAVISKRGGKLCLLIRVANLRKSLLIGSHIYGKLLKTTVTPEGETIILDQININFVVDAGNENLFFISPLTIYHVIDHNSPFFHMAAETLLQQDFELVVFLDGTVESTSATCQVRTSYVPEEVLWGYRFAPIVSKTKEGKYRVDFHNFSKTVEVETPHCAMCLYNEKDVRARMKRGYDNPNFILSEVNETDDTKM
Method in brief: (§1)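 Kir channels in transfected HEK293T cells, whole-cell. Pipette (mM): 135 KCl, 2 MgCl2, 10 HEPES, 1 EGTA, 4 Na2-ATP, pH 7.3. Bath (mM): 135 NaCl, 5 KCl, 1.5 CaCl2, 1 MgCl2, 10 HEPES, 10 glucose, pH 7.4. 0.1% DMSO bath applied before 10 μM test compound. Inhibition ratios compared by unpaired t-test, n = 5.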

[1] = target: T2, mOtop1 channels co-expressed in HEK293 cells (Mus musculus, UniProt Q80VM9); assay: live cell intracellular pH imaging; details: 10 μM; for effect on intracellular pH changes mediated by mOtop1, acidification: extracellular pH 6.0/5.0; for effect on intracellular pH changes mediated by mOtop1, alkalinization: extracellular pH 8.5
T2 sequence (Q80VM9 1-600): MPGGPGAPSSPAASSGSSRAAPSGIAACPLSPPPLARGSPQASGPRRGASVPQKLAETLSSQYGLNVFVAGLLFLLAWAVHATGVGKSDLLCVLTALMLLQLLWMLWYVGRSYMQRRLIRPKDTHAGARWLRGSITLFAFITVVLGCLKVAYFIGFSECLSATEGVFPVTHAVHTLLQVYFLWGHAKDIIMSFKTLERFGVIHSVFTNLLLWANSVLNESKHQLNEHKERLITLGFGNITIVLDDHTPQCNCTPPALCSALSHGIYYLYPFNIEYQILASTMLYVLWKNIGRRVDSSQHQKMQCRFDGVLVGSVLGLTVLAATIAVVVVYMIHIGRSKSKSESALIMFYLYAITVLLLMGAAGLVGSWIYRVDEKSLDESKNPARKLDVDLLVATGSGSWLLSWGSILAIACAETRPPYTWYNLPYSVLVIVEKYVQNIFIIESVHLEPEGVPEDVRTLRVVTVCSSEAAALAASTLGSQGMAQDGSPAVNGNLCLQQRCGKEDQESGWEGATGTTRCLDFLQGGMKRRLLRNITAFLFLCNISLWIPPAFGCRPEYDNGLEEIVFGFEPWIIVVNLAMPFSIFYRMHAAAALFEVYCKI
Method in brief: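 HEK293 cells were electroporated (180 V, 25 ms) with pHmScarlet-mTurquise2, with or without mOtop1, and imaged 24 h later. Cells sat in pH 7.4 solution (mM: 140 KCl, 10 NaCl, 1 MgCl2, 20 HEPES), then were shifted to pH 8.5 (Tris), 6.0 (MES) or 5.0 (HomoPIPES). Test compound was 10 μM in the stimulus solution, with acetic acid pH 5.0 as positive control. FpHmScarlet/FmTurquise2 ratio read every 2 s.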

[2] = target: T3, mouse Otop1 (mOtop1) channels (Mus musculus, UniProt Q80VM9); assay: whole-cell patch-clamp, "on-current" analysis of acid/alkali-evoked currents
T3 sequence (Q80VM9 1-600): T2 sequence (Q80VM9 1-600)

[3] = target: T4, Otop1 channels from human origin (hOtop1) (Homo sapiens, UniProt Q7RTM1); assay: whole-cell patch-clamp, pH 5.5-evoked currents; details: 10 μM
T4 sequence (Q7RTM1 1-612): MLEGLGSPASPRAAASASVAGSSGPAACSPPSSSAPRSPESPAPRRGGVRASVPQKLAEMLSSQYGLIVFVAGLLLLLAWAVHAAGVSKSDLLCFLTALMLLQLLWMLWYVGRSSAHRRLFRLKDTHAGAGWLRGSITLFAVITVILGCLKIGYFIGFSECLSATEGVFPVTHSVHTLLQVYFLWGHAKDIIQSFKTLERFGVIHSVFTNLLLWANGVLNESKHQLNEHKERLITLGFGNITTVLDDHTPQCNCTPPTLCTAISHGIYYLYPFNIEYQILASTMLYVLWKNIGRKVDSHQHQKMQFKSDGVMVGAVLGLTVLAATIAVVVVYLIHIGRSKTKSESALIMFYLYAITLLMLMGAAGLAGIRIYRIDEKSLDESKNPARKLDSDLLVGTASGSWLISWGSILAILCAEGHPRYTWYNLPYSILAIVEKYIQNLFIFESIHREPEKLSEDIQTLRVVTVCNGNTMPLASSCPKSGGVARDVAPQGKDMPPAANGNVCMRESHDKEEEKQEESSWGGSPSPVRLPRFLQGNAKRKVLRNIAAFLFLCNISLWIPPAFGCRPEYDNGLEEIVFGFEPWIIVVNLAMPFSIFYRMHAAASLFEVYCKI
Method in brief: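 Channel plasmid (2.5 μg) was co-transfected with EGFP plasmid (0.5 μg) using Lipofectamine 2000 into PAC-knockout HEK293T cells. Whole-cell recording 16–24 h after seeding, with Cs-aspartate pipette solution (pH 7.3). Currents evoked by pH 5.5 bath (160 mM NMDG-Cl, 2 mM CaCl2, 10 mM MES); test compound 10 μM.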

Kir4.1 = target: T5, Kir4.1 (Homo sapiens, UniProt P78508); assay: whole-cell patch-clamp, off-target channel, 10 μM compound; details: vs 0.1% DMSO
T5 sequence (P78508 1-379): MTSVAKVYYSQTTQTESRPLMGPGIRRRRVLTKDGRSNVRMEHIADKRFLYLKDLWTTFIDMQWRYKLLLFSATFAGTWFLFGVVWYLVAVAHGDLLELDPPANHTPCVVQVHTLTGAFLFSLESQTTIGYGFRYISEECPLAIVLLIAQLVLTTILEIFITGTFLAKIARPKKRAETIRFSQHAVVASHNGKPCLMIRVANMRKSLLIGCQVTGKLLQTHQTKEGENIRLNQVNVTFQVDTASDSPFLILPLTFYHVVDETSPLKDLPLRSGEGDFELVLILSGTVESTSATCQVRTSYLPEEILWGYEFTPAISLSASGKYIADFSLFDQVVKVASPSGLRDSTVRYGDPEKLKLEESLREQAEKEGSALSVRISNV
Method in brief: as §1

[4] = EC50s, enhancing acid-evoked Otop1 currents, summary statement
[5] = apparent EC50, potentiation of mOtop1 currents, pH 5.5, on-current analysis, n = 5

SMILES	sensitivity of channel to compound (Kir1.1)	effect on intracellular pH changes mediated by mOtop1, acidification [1]	effect on intracellular pH changes mediated by mOtop1, alkalinization [1]	direct activation of the Otop1 channel [2]	effect on pH 3.5-activated mOtop1 currents ([2]; 10 μM)	effect on pH 5.5-activated mOtop1 currents ([2]; 10 μM, pH 5.5)	EC50 [2, 4] [µM]	EC50 [2, 5] [µM]	effect on hOtop1 currents [3]	sensitivity of channel to compound (Kir4.1)	effect on mOtop1 activity at alkaline or neutral pH ([2]; 10 μM, alkaline and neutral pH)	effect on pH 4.5-6.0 acid-activated mOtop1 currents ([2]; 10 μM, compared to the pH 3.5 group, Fig 1E)	EC50 ([2]; EC50, potentiation of mOtop1 currents, pH 6.0, on-current analysis, n = 5) [µM]
CC(C)c1noc2ncc(C(=O)c3ccccc3O)cc12 [HIMOP, (2-hydroxyphenyl)-(3-propan-2-yl-5-isoxazolo[5,4-b]pyridinyl)methanone]	completely resistant	increases intracellular pH changes	small but statistically significant increase in pHi; also recorded: increases intracellular pH changes; also recorded: slightly but significantly enhance	without directly activating	did not potentiate	robust potentiation effects; also recorded: markedly potentiated; also recorded: potent potentiation effects	~10	16.8 ± 6.5	potent potentiation effects	completely resistant			
Cc1ccc(C(=O)Nc2ccc3ccccc3c2)o1 [MFaN, 5-methyl-N-2-naphthyl-2-furamide]	completely resistant	increases intracellular pH changes	no effect	without directly activating	no detectable effect	robust potentiation effects; also recorded: potent potentiation effects	~10	10.3 ± 2.6	potent potentiation effects	completely resistant	did not affect	potently potentiated	8.9 ± 4.7
Cc1cc(NC(=O)c2ccc(Br)o2)ccc1NC(=O)c1ccco1 [B2FAMP, 5-Bromo-N-[4-(2-furoylamino)-3-methylphenyl]-2-furamide]	completely resistant	increases intracellular pH changes	no effect	without directly activating	did not potentiate	robust potentiation effects; also recorded: markedly potentiated; also recorded: potent potentiation effects	~10	12.2 ± 3.4	potent potentiation effects	completely resistant			
